Laboratory results as given in ChEMBL document CHEMBL2029236, “Tubulin binding, protein-bound conformation in solution, and antimitotic cellular profiling of noscapine and its derivatives” (J Med Chem, 2012).
Active and inactive are the calls of the source. The rule behind the calls is not given here.

Experiments:
Bos taurus [1] = species: Bos taurus; experiment: Binding affinity to calf brain tubulin assessed as increase in fluorescence at 10 uM by fluorometry relative to control
Method in brief: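 Fluorescence emission spectra of 10 μM ligand with and without 10 μM tubulin in 10 mM sodium phosphate, 0.1 mM GTP, pH 7.0, 25 °C. Emission intensity (425 nm maximum) and anisotropy were compared between bound and unbound ligand.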

SNU-398 [2] = experiment: Antiproliferative activity against human SNU398 cells; format: functional, cell-based
Method in brief: (§1)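 Cell viability assay in hepatocellular carcinoma cell lines; IC50 values derived from concentration–response data and reported in nM.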

[3] = Antiproliferative activity against human PLC/PRF/5 cells; format: functional, cell-based; method in brief: as §1
SNU-398 [4] = experiment: Cell cycle arrest in human SNU398 cells assessed as accumulation at G1 phase at 2 uM after 24 hrs by FACS analysis (reference value: 55.8%); format: functional
SNU-398 [5] = experiment: Cell cycle arrest in human SNU398 cells assessed as accumulation at G2 phase at 2 uM after 24 hrs by FACS analysis (reference value: 38.2%); format: functional
SNU-398 [6] = experiment: Cell cycle arrest in human SNU398 cells assessed as accumulation at sub-G1 phase at 2 uM after 24 hrs by FACS analysis (reference value: 1.2%); format: functional
[7] = Cell cycle arrest in human PLC/PRF/5 cells assessed as accumulation at G1 phase at 2 uM after 24 hrs by FACS analysis (reference value: 66.8%); format: functional, cell-based
[8] = Cell cycle arrest in human PLC/PRF/5 cells assessed as accumulation at G2 phase at 2 uM after 24 hrs by FACS analysis (reference value: 26.1%); format: functional, cell-based
[9] = Cell cycle arrest in human PLC/PRF/5 cells assessed as accumulation at sub-G1 phase at 2 uM after 24 hrs by FACS analysis (reference value: 1.4%); format: functional, cell-based
Bos taurus [10] = species: Bos taurus; experiment: Inhibition of calf brain tubulin assembly at 1 mM
Method in brief: (§2)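 Read-out: amount of pelleted polymerized tubulin across a compound concentration range. EC50 taken at 50% reduction of the pellet. Average of three experiments.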

[11] = Inhibition of calf brain tubulin assembly; design: species or system Bos taurus; method in brief: as §2
Bos taurus [12] = species: Bos taurus; experiment: Binding affinity to calf brain tubulin assessed as binding constant by fluorometry; format: tissue-based
Method in brief: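 Fluorescence titration in 10 mM sodium phosphate, 0.1 mM GTP, pH 7.0, 25 °C. Ligand at 5 μM was titrated with tubulin up to 100 μM. Bound and free ligand were quantified from the change in ligand fluorescence. Binding constant fitted assuming a single site, 1:1 stoichiometry and 0.87 sites per dimer. Average of five experiments.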

Bos taurus [13] = species: Bos taurus; experiment: Inhibition of calf brain tubulin assembly at 10 uM by fluorometry in presence of podophyllotoxin
Bos taurus [14] = species: Bos taurus; experiment: Inhibition of calf brain tubulin assembly at 10 uM by fluorometry in presence of vinblastine
Bos taurus [15] = species: Bos taurus; experiment: Inhibition of calf brain tubulin assembly at 10 uM by fluorometry in presence of isohomohalichondrin
Bos taurus [16] = species: Bos taurus; experiment: Inhibition of calf brain tubulin assembly at 10 uM by fluorometry in presence of pironetin
Bos taurus [17] = species: Bos taurus; experiment: Inhibition of calf brain tubulin assembly at 10 uM by fluorometry in presence of gossipol
Bos taurus [18] = species: Bos taurus; experiment: Inhibition of calf brain tubulin assembly at 10 uM by fluorometry in presence of noscapine
Bos taurus [19] = species: Bos taurus; experiment: Inhibition of calf brain tubulin assembly at 10 uM by fluorometry in presence of nocodazole
Bos taurus [20] = species: Bos taurus; experiment: Binding affinity to calf brain tubulin alpha/beta heterodimer assessed as increase in proton signal at […] by STD NMR analysis
Method in brief: (§3)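 STD NMR with freshly prepared tubulin α/β heterodimer. Ligand:protein molar ratio 30:1 ([…], […]). Read-out: enhancement of ligand proton signals in STD spectra versus an off-resonance reference spectrum acquired without protein irradiation.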

Bos taurus [21] = species: Bos taurus; experiment: Binding affinity to calf brain tubulin alpha/beta heterodimer assessed as increase in proton signal at […] by STD NMR analysis in the presence of noscapine; method in brief: as §3
SMMC-7721 = experiment: Antiproliferative activity against human SMMC7721 after 72 hrs by CellTiter Glo assay; format: functional, cell-based; details: SMMC-7721, 72 h; method in brief: as §1
[22] = Antiproliferative activity against human MHCC97H after 72 hrs by CellTiter Glo assay; format: functional; method in brief: as §1
Bel-7402 = experiment: Antiproliferative activity against human Bel7402 after 72 hrs by CellTiter Glo assay; format: functional, cell-based; details: Bel-7402, 72 h; method in brief: as §1
[23] = Antiproliferative activity against human Hep3B after 72 hrs by CellTiter Glo assay; format: functional, Hep 3B2; method in brief: as §1
HepG2 = experiment: Antiproliferative activity against human HepG2 after 72 hrs by CellTiter Glo assay; format: functional, cell-based; details: HepG2, 72 h; method in brief: as §1
Huh-7 = experiment: Antiproliferative activity against human HuH7 after 72 hrs by CellTiter Glo assay; format: functional, cell-based; details: Huh-7, 72 h; method in brief: as §1
[24] = Antiproliferative activity against human JHH2 after 72 hrs by CellTiter Glo assay; format: functional; method in brief: as §1
[25] = Antiproliferative activity against human JHH4 after 72 hrs by CellTiter Glo assay; format: functional; method in brief: as §1
[26] = Antiproliferative activity against human JHH7 after 72 hrs by CellTiter Glo assay; format: functional; method in brief: as §1
[27] = Antiproliferative activity against human PLC/PRF/5 after 72 hrs by CellTiter Glo assay; format: functional; details: PLC-PRF-5, 72 h; method in brief: as §1
[28] = Antiproliferative activity against human SNU182 after 72 hrs by CellTiter Glo assay; format: functional, cell-based; details: SNU-182, 72 h; method in brief: as §1
SNU-387 = experiment: Antiproliferative activity against human SNU387 after 72 hrs by CellTiter Glo assay; format: functional, cell-based; details: SNU-387, 72 h; method in brief: as §1
SNU-398 [29] = experiment: Antiproliferative activity against human SNU398 after 72 hrs by CellTiter Glo assay; format: functional, cell-based; details: SNU-398, 72 h; method in brief: as §1
SNU-423 = experiment: Antiproliferative activity against human SNU423 after 72 hrs by CellTiter Glo assay; format: functional, cell-based; details: SNU-423, 72 h; method in brief: as §1
SNU-449 = experiment: Antiproliferative activity against human SNU449 after 72 hrs by CellTiter Glo assay; format: functional, cell-based; details: SNU-449, 72 h; method in brief: as §1
SNU-475 = experiment: Antiproliferative activity against human SNU475 after 72 hrs by CellTiter Glo assay; format: functional, cell-based; details: SNU-475, 72 h; method in brief: as §1
[30] = Metabolic stability in microsomes assessed as compound remaining; format: ADME, Microsome
[31] = Metabolic stability in S9 fraction assessed as compound remaining; format: ADME, subcellular
Bos taurus [32] = species: Bos taurus; experiment: Binding affinity to calf brain tubulin assessed as increase in fluorescence at 10 uM by fluorometry in presence of Mg2+
Bos taurus [33] = species: Bos taurus; experiment: Binding affinity to calf brain tubulin alpha/beta heterodimer by NOE method; format: tissue-based
Method in brief: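 Transferred NOE (TR-NOESY) of ligand with tubulin α/β heterodimer at 500 MHz, 298 K. The sign of the NOE cross-peaks is compared between ligand with tubulin and free ligand. Bound conformation derived with molecular mechanics.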

SMILES: COc1ccc2c(c1O)C(=O)O[C@@H]2[C@H]1c2c(cc3c(c2OC)OCO3)CCN1C
- Activity (Bos taurus [1]): inactive
- IC50 (SNU-398 [2]): > 2000 nM
- IC50 [3]: > 2000 nM
- Activity (SNU-398 [4]): 33.5%
- Activity (SNU-398 [5]): 47.8%
- Activity (SNU-398 [6]): 15.2%
- Activity [7]: 62.8%
- Activity [8]: 23.3%
- Activity [9]: 8.7%

SMILES: COc1ccc2c(c1N)C(=O)O[C@@H]2[C@H]1c2c(cc3c(c2OC)OCO3)CCN1C
- inhibition (Bos taurus [10]): 50%
- EC50 [11]: 1200 nM
- fold change (FC) (Bos taurus [1]): 11
- Activity (Bos taurus [12]): 1.15 ×10⁵ /M
- inhibition (Bos taurus [13]): Active
- inhibition (Bos taurus [14]): Active
- inhibition (Bos taurus [15]): Active
- inhibition (Bos taurus [16]): Active
- inhibition (Bos taurus [17]): Active
- inhibition (Bos taurus [18]): Active
- inhibition (Bos taurus [19]): inactive
- inhibition (Bos taurus [20]): Active
- inhibition (Bos taurus [21]): Active
- IC50 (SNU-398 [2]): 94.3 nM
- IC50 [3]: 237 nM
- IC50 (SMMC-7721): 109 nM
- IC50 [22]: 351 nM
- IC50 (Bel-7402): 78.4 nM
- IC50 [23]: > 1000 nM
- IC50 (HepG2): > 1000 nM
- IC50 (Huh-7): 218 nM
- IC50 [24]: > 1000 nM
- IC50 [25]: 107 nM
- IC50 [26]: 318 nM
- IC50 [27]: 278 nM
- IC50 [28]: 508 nM
- IC50 (SNU-387): 59.5 nM
- IC50 (SNU-398 [29]): 324 nM
- IC50 (SNU-423): 226 nM
- IC50 (SNU-449): 283 nM
- IC50 (SNU-475): 584 nM
- Activity (SNU-398 [4]): 22.9%
- Activity (SNU-398 [5]): 59.8%
- Activity (SNU-398 [6]): 13.8%
- Activity [7]: 18%
- Activity [8]: 67%
- Activity [9]: 8.4%
- Stability [30]: < 5%
- Stability [31]: < 5%
- Activity (Bos taurus [32]): Active
- Activity (Bos taurus [33]): Active

SMILES: COC(=O)Nc1nc2cc(C(=O)c3cccs3)ccc2[nH]1
- Activity (Bos taurus [12]): 4 ×10⁵ /M
- inhibition (Bos taurus [13]): Active
- inhibition (Bos taurus [14]): Active
- inhibition (Bos taurus [15]): Active
- inhibition (Bos taurus [16]): Active
- inhibition (Bos taurus [17]): Active
- inhibition (Bos taurus [18]): Active
- inhibition (Bos taurus [19]): inactive
